The source of these data is ChEMBL document CHEMBL1138814, “Synthesis, antiviral activity, and mode of action of some 3-substituted 2,5,6-trichloroindole 2'- and 5'-deoxyribonucleosides” (J Med Chem, 2004).

Some results are limits rather than exact numbers.

In assay [1] the test system is HFF. The experiment in a line: Inhibitory concentration required against human cytomegalovirus (HCMV) expressed in HFF cells was determined by plaque reduction assay. It is filed as functional, cell-based. In a few lines:
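HCMV Towne strain at about 100 pfu/cm² was adsorbed onto HFF monolayers. Compounds from 10 mg/mL DMSO stocks were diluted in growth medium and added at four to eight concentrations in duplicate wells. After 7–10 days at 37 °C, cells were fixed and stained with crystal violet and plaques counted microscopically. Percent plaque reduction versus no drug was regressed against log concentration to give IC50.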
A general note: Plaque reduction counts the foci of infection that form in a cell layer.

In assay [2] the test system is HFF. Briefly: Cytotoxicity produced in stationary HFF cells was determined by microscopic inspection of uninfected cells. It is filed as functional, cell-based. To be noted: Homo sapiens. In a few lines: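 Cytotoxicity was scored visually by microscopy on stationary HFF cells not affected by virus, at the time of HCMV plaque enumeration, in duplicate wells. IC50 came from linear regression of percent inhibition against log concentration.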

Assay [3] in a line: Inhibitory concentration required against herpes simplex virus type-1 (HSV-1) expressed in BSC-1 cells was determined by ELISA assay. The assay is classed as functional, cell-based, Cercopithecidae. In a few lines:
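BSC-1 cells (10 000/well, MEM(E) with 10% calf serum) were incubated overnight. Drug (quadruplicate) and HSV-1 at 100 pfu/well were then added, followed by 3 days at 37 °C. Plates were blocked and probed with HRP-conjugated rabbit anti-HSV-1 antibody, developed with TMB and stopped with H2SO4, with absorbance read at 450 and 570 nm. Percent absorbance reduction versus no drug was regressed against log concentration to give IC50.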

Assay [4] in a line: Cytotoxicity against KB cells was determined by crystal violet staining and spectrophotometric quantitation of dye eluted from stained cells. It is filed as functional, cell-based. The following applies: Homo sapiens. In a few lines:
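KB cells were seeded at 3000–5000 per well and incubated overnight. Compound was added at six to eight concentrations for 48 h at 37 °C in CO2, covering two population doublings. Cells were fixed in 95% ethanol and stained with 0.1% crystal violet, and the dye was eluted with acidified ethanol and read at 570 nm. IC50 came from regression of percent inhibition against log concentration.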

Assay [5] relates to HFF. The experiment in a line: Inhibitory concentration required against human cytomegalovirus (HCMV) wild type expressed in HFF cells was determined by plaque reduction assay. It is filed as functional, cell-based. Summed up: (§1)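 HFF monolayers in 24-well dishes were infected with about 100 pfu HCMV per cm² (wild type Towne; mutant strains carry UL56, UL89 or UL56 + UL89 mutations). After adsorption, drug from 10 mg/mL DMSO stock was diluted in medium and added at four to eight concentrations in duplicate wells. Cells were held 7–10 days at 37 °C, then crystal-violet stained and plaques counted against no-drug controls. IC50 came from linear regression of % inhibition versus log10 concentration, averaged over two experiments.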

For assay [6], the system named is HFF. The experiment in a line: Inhibitory concentration required against human cytomegalovirus (HCMV) D10 strain (UL89 mutant gene) expressed in HFF cells was determined by plaque reduction assay. It is filed as functional, cell-based. In a few lines:
as §1

The test system of assay [7] is HFF. The experiment in a line: Inhibitory concentration required against human cytomegalovirus (HCMV) r56 strain (UL56 mutant gene) expressed in HFF cells was determined by plaque reduction assay. It is filed as functional, cell-based. Summed up:
as §1

For assay [8], the system named is HFF. The experiment in a line: Inhibitory concentration required against human cytomegalovirus (HCMV) C4 strain (UL56 + UL89 mutant gene) expressed in HFF cells was determined by plaque reduction assay. It is filed as functional, cell-based. Summed up:
as §1

In the case of `OC[C@H]1O[C@@H](n2c(Cl)nc3cc(Cl)c(Cl)cc32)C[C@@H]1O`, the figures for the IC50 in assay [1] and in assay [2] were 20 µM and above 100 µM, respectively.
The corresponding values for `C[C@H]1OC(n2c(Cl)nc3cc(Cl)c(Cl)cc32)C(O)[C@@H]1O` (single isomer, unassigned) are 0.36 µM and 100 µM.
Consider `N#Cc1c(Cl)n([C@H]2C[C@H](O)[C@@H](CO)O2)c2cc(Cl)c(Cl)cc12`, for which the IC50 in assay [3] came to 35 µM; in assay [1], 0.3 µM; in assay [2], 32 µM; in assay [4] it was 60 µM.
The corresponding values for `CC(=O)c1c(Br)n([C@H]2C[C@H](O)[C@@H](CO)O2)c2cc(Cl)c(Cl)cc12` are above 100 µM, 0.34 µM, above 100 µM and above 100 µM.
In the case of `COc1c(C=O)c2cc(Cl)c(Cl)cc2n1[C@H]1C[C@H](O)[C@@H](CO)O1`, the IC50 in assay [3] is above 100 µM; in assay [1], above 100 µM; in assay [2], 100 µM; in assay [4] it was 20 µM.
In the case of `[N-]=[N+]=NC[C@H]1OC(n2c(Cl)c(C=O)c3cc(Cl)c(Cl)cc32)C(O)[C@@H]1O` (single isomer, unassigned), the IC50 in assay [3] came to 10 µM; in assay [1] it was 0.32 µM; in assay [2], 32 µM; in assay [4] it was 25 µM.
Turning to `CC(=O)c1c(Cl)n(C2O[C@H](CO)[C@@H](O)C2O)c2cc(Cl)c(Cl)cc12` (single isomer, unassigned), the IC50 is 0.26 µM in assay [5], 0.72 µM in assay [6], 1.2 µM in assay [7] and 6.2 µM in assay [8].
On to `CC(=O)c1c(Cl)n([C@H]2C[C@H](O)[C@@H](CO)O2)c2cc(Cl)c(Cl)cc12`, for which the IC50 in assay [3] was 8 µM; in assay [1], 0.3 µM; in assay [5], 0.22 µM; in assay [2], above 100 µM; in assay [4], 400 µM; in assay [6] it was 0.76 µM. Besides, the values for the IC50 in assay [7] and in assay [8] were 1.8 µM and 2.1 µM, respectively.
In the case of `N#Cc1c(Cl)n(C2O[C@H](CO)[C@@H](O)C2O)c2cc(Cl)c(Cl)cc12` (single isomer, unassigned), the IC50 in assay [3] is above 100 µM; in assay [4] it was 35 µM.
On to `Nc1nc2c(ncn2COC(CO)CO)c(=O)[nH]1` [GANCICLOVIR], for which the IC50 was 3.5 µM in assay [3]; 1.2 µM in assay [5]; above 100 µM in assay [2]; above 100 µM in assay [4]; 1.2 µM in assay [6]; 1.2 µM in assay [7]. The IC50 in assay [8] was found to be 2.5 µM.
On to `O=Cc1c(Cl)n(C2O[C@H](CO)[C@@H](O)C2O)c2cc(Cl)c(Cl)cc12` (single isomer, unassigned), for which the IC50 in assay [3] was 40 µM; in assay [5], 0.46 µM; in assay [4] it was 45 µM; in assay [6] it was 0.88 µM; in assay [7], 1.8 µM; in assay [8], 4.8 µM.
For `COc1c(C#N)c2cc(Cl)c(Cl)cc2n1[C@H]1C[C@H](O)[C@@H](CO)O1`, the IC50 in assay [3] is 90 µM; in assay [1], 68 µM; in assay [2], above 100 µM; in assay [4] it was above 100 µM.
For the compound `CC(=O)OC[C@H]1OC(n2c(Cl)c(C=O)c3cc(Cl)c(Cl)cc32)C(O)[C@@H]1O` (single isomer, unassigned), the IC50 amounted to 0.22 µM in assay [5], 0.88 µM in assay [6], 1.6 µM in assay [7] and 3.3 µM in assay [8].
In the case of `OC[C@H]1O[C@@H](n2c(Cl)nc3cc(Cl)c(Cl)cc32)C(O)[C@@H]1O` (single isomer, unassigned), the IC50 in assay [3] turned out to be 102 µM; in assay [4] it was 210 µM.
As to `C[C@H]1OC(n2c(Cl)c(C=O)c3cc(Cl)c(Cl)cc32)C(O)[C@@H]1O` (single isomer, unassigned), the IC50 in assay [3] was 20 µM; in assay [1], 0.3 µM; in assay [2] it was 32 µM; in assay [4] it was 25 µM.
The corresponding values for `OC[C@H]1O[C@@H](n2c(Cl)c(-c3ccco3)c3cc(Cl)c(Cl)cc32)C[C@@H]1O` are 20 µM, 3.6 µM, 3.2 µM and 50 µM.
The corresponding values for `N#Cc1c(Cl)n(C2O[C@H](CF)[C@@H](O)C2O)c2cc(Cl)c(Cl)cc12` (single isomer, unassigned) are 40 µM, 2.7 µM, 32 µM and 50 µM.
For `C[C@H]1OC(n2c(Cl)c(C#N)c3cc(Cl)c(Cl)cc32)C(O)[C@@H]1O` (single isomer, unassigned), in that order: 32 µM, 0.19 µM, 32 µM and 40 µM.
For the compound `N#Cc1c(Cl)n(C2O[C@H](CN=[N+]=[N-])[C@@H](O)C2O)c2cc(Cl)c(Cl)cc12` (single isomer, unassigned), the IC50 in assay [3] was 15 µM; in assay [1], 3 µM; in assay [2] it was above 100 µM; in assay [4], 60 µM.
The corresponding values for `O=Cc1c(Cl)n(C2O[C@H](CF)[C@@H](O)C2O)c2cc(Cl)c(Cl)cc12` (single isomer, unassigned) are 20 µM, 0.6 µM, 32 µM and 20 µM.
For `OC[C@H]1O[C@@H](n2c(Cl)c(-c3ccsc3)c3cc(Cl)c(Cl)cc32)C[C@@H]1O`, in that order: 20 µM, 38 µM, 32 µM and 50 µM.
Take `OC[C@H]1O[C@@H](n2c(Br)nc3cc(Cl)c(Cl)cc32)C(O)[C@@H]1O` (single isomer, unassigned): the IC50 in assay [3] is 130 µM; in assay [5] it was 0.99 µM; in assay [4] it was above 100 µM; in assay [6], 12 µM; in assay [7], 6.7 µM; in assay [8], 29 µM.

As usually defined, the IC50 is the midpoint of a concentration-inhibition curve.
